Results collected from several papers.
Protocols differ between the studies behind these lines.
Target: Serine/threonine-protein kinase/endoribonuclease IRE1 (ERN1, Homo sapiens, UniProt O75460)

SMILES	test	conditions	remaining binding [%]
Cc1cc(NC(=O)c2cccc(S(F)(F)(F)(F)F)c2)cc(-n2ccn3nc(-c4cccnc4)cc23)c1	cell-free assay, competition with immobilised ligand	1 µM	99.2
O=C(c1ccc(Nc2ncc(Cl)c(-c3cc4ccccc4s3)n2)cc1)N1CCC(N2CCCC2)CC1	binding, competition with immobilised ligand	1 µM	37
Nc1ncc2c(n1)-c1c([nH]c3ccc(C#CC4CC4)cc13)CCCC2	binding, competition with immobilised ligand	1 µM	100
CNCc1ccccc1-c1csc([C@@H](C)Nc2nc(C)nc3cc(OC)c(OC)cc23)c1	cell-free assay, competition with immobilised ligand	1 µM	100
O=C(Nc1c[nH]nc1C(=O)NC1CCNCC1)c1cc(F)cc(F)c1	binding, competition with immobilised ligand	1 µM	86
F[C@@H]1CCN(c2nccc(-c3cnn4ncccc34)n2)C1	binding	1 µM	83
c1cncc(-c2cccc(Nc3nccc(NC4CCCCC4)n3)c2)c1	binding, competition with immobilised ligand	10 µM	44
N[C@H]1CCN(c2nccc(-c3cnn4ncccc34)n2)C1	binding	1 µM	98
CCN1CCN(Cc2ccc(C(=O)Nc3ccc(C)c(Oc4ccc5c(c4)CC(=O)N5)c3)cc2C(F)(F)F)CC1	binding, competition with immobilised ligand	1 µM	100
O=C(O)[C@@H]1[C@@H](Cn2nnc3ccccc3c2=O)CC[C@H]1C(=O)c1ccc(OCCC2CCOCC2)cc1	cell-free assay, competition with immobilised ligand	1 µM	88
COc1ccnn2ncc(-c3ccnc(N(C)C)n3)c12	binding	1 µM	100
Cc1cnc(Nc2ccc(C(=O)N3CCC(N4CCCC4)CC3)cc2)nc1-c1cc2ccccc2s1	binding, competition with immobilised ligand	1 µM	24
COc1cccc(CNC(=O)c2nc3scc(COCc4ccc(C(=O)O)cc4)c3c(=O)[nH]2)c1	cell-free assay, competition with immobilised ligand	1 µM	89.7
CN(C)c1nccc(-c2cnc3ncccn23)n1	binding	1 µM	60
O=C(c1ccc(Nc2ncc(Cl)c(-c3ccc(Cl)s3)n2)cc1)N1CCC(N2CCCC2)CC1	binding, competition with immobilised ligand	1 µM	35
CCCOc1ccc([C@H]2[C@H](C(=O)O)[C@@H](c3ccc4c(c3)OCO4)CN2CC(=O)Nc2c(CC)cccc2CC)cc1	cell-free assay, competition with immobilised ligand	1 µM	86
Cc1cnn2ncc(-c3ccnc(N(C)C)n3)c2c1	binding	1 µM	100
CNC(=O)[C@@H]1CC[C@@H](n2c(-c3ccc4cnccc4c3)nc3ccc(C(=O)NCc4cccc(C(N)=O)c4)cc32)C1	binding, competition with immobilised ligand	1 µM	97
CCOCCn1cc(C(=O)Nc2ccc(-n3nc(-c4cccnc4)cc3C(F)(F)F)cn2)ccc1=O	cell-free assay, competition with immobilised ligand	1 µM	87
c1cnn2ncc(-c3ccnc(N4CCC45COC5)n3)c2c1	binding	1 µM	69
COc1cnc(Nc2cccc(S(N)(=O)=O)c2)nc1N1CCN(c2ccccc2)C(=O)C1	binding, competition with immobilised ligand	1 µM	78
